Laboratory results as given in ChEMBL document CHEMBL4376902, “CN128: A New Orally Active Hydroxypyridinone Iron Chelator” (J Med Chem, 2020).

Key:
[1] = Acid dissociation constant, pKa2 of the compound over pH 1.8 to 11.0 by spectrophotometric titration method; assay type: physicochemical
Summary of the method: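 Automated spectrophotometric titration with 0.1 M KOH in 0.1 pH-unit steps. Reading accepted as stable when drift was <0.01 pH unit after a 1.5 min incubation. 10 mm path length cuvette. Spectra fitted by computer to obtain the pKa values.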

[2] = Drug metabolism in rat liver microsomes assessed as glucuronidation incubated for 1 hr relative to deferiprone; assay type: ADME, Microsome
Summary of the method: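 Compound incubated 1 h with rat or human liver microsomes, n = 4, mean ± SD. Glucuronide formed given as percentage of total chelator added. Oxidative metabolism assessed separately.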

[3] = Drug metabolism in human liver microsomes assessed as oxidative metabolism incubated for 1 hr relative to deferiprone; assay type: ADME, Microsome
Cytochrome P450 1A2 = target: T1, Cytochrome P450 1A2 (Homo sapiens, UniProt P05177); test: Inhibition of CYP1A2 in human liver microsomes; assay type: ADME
T1 sequence (P05177 whole entry): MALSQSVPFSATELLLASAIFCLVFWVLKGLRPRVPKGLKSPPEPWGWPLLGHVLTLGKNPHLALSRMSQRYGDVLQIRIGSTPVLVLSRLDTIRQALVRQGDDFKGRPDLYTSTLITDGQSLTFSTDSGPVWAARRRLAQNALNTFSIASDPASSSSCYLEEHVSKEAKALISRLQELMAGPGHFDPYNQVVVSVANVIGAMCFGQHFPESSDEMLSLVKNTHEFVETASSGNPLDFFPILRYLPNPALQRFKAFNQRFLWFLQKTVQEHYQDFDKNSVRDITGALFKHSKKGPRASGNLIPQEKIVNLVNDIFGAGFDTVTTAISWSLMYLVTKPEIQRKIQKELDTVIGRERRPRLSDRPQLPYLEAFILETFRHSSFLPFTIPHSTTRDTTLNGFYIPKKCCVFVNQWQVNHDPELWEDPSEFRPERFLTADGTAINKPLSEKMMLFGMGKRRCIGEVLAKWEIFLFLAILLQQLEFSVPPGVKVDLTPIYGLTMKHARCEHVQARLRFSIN

Cytochrome P450 2C8 = target: T2, Cytochrome P450 2C8 (Homo sapiens, UniProt P10632); test: Inhibition of CYP2C8 in human liver microsomes; assay type: ADME
T2 sequence (P10632 whole entry): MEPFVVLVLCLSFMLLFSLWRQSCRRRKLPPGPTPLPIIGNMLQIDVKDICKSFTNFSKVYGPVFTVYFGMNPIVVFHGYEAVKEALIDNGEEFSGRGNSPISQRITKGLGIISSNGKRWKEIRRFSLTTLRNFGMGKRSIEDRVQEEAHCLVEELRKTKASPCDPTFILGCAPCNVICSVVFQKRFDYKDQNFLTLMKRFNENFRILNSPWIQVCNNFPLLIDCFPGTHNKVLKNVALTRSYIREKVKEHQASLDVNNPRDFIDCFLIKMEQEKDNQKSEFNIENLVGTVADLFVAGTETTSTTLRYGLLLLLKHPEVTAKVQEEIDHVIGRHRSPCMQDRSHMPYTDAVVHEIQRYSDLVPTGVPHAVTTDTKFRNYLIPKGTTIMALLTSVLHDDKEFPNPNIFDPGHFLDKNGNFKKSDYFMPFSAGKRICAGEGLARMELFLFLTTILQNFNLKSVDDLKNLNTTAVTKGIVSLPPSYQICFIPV

Cytochrome P450 2C9 = Cytochrome P450 2C9 (Homo sapiens, UniProt P11712); test: Inhibition of CYP2C9 in human liver microsomes; assay type: ADME
Chain of Cytochrome P450 2C9 (P11712 whole entry): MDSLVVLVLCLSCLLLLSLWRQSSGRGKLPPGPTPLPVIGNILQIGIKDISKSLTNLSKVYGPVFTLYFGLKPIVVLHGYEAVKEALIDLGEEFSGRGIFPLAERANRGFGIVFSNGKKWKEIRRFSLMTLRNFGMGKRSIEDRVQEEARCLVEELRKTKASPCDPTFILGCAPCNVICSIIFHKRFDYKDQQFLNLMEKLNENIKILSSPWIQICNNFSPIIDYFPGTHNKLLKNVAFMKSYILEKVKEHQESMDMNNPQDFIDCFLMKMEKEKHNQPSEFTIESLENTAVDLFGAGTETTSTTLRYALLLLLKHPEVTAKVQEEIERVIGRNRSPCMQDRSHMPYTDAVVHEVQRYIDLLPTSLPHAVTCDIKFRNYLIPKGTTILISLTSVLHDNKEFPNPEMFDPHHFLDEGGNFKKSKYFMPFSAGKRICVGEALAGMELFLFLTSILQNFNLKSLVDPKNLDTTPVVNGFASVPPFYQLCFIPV

Cytochrome P450 2D6 = Cytochrome P450 2D6 (Homo sapiens, UniProt P10635); test: Inhibition of CYP2D6 in human liver microsomes; assay type: ADME
Chain of Cytochrome P450 2D6 (P10635 whole entry): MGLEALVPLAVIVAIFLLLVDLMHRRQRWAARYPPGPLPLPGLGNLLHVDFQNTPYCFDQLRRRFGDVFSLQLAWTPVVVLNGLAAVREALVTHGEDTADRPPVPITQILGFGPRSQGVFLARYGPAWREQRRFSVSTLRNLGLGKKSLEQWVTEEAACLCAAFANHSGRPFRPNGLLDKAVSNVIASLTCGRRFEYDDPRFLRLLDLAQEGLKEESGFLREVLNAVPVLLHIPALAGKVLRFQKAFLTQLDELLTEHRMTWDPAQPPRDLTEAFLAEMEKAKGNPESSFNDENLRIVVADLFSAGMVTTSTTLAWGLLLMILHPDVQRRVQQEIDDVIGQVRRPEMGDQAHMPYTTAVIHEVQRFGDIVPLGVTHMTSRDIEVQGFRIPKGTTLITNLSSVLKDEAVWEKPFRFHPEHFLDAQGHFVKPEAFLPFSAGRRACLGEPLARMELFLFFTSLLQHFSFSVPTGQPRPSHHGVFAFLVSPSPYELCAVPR

Cytochrome P450 3A5 = Cytochrome P450 3A5 (Homo sapiens, UniProt P20815); test: Inhibition of CYP3A5 in human liver microsomes; assay type: ADME
Chain of Cytochrome P450 3A5 (P20815 whole entry): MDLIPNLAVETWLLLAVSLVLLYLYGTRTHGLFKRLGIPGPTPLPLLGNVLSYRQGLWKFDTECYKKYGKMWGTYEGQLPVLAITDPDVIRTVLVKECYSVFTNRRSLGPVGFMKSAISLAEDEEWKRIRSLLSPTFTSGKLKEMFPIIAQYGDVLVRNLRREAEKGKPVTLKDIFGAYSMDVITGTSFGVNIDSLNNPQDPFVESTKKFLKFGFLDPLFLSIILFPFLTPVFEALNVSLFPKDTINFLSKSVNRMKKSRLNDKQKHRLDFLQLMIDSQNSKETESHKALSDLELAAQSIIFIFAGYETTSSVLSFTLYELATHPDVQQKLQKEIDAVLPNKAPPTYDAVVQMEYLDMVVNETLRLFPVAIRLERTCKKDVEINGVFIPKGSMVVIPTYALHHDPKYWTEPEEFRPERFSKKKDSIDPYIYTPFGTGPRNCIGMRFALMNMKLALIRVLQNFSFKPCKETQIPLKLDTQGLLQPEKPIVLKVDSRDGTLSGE

[4] = Ratio of drug level in kidney to plasma in rat at 150 umol/kg, po measured within 10 mins by LC-MS/MS analysis; assay type: ADME, organism-based; conditions: kidney and plasma
Summary of the method: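 SD rats (half male, half female, n = 6 per group) given a single oral 150 μmol/kg dose. Killed at 10 min, 30 min, 2 h or 6 h; tissues washed in saline, weighed and homogenised in acetonitrile/water 1:9 (125 mg/mL). Tissue levels compared with plasma.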

[5] = Binding affinity to Mg2+ ion assessed as affinity constant by spectrophotometric titration method
[6] = AUC (0 to infinity) in Sprague-Dawley rat at 150 umol/kg, po measured up to 1440 mins by LC/MS/MS analysis; assay type: ADME, organism-based; parameters: dose 150 umol/kg, route oral, time infinity; conditions: in vivo, 24 h
[7] = AUC (0 to infinity) in Sprague-Dawley rat at 300 umol/kg, po measured up to 1440 mins by LC/MS/MS analysis; assay type: ADME, organism-based; parameters: dose 300 umol/kg, time infinity, route oral; conditions: in vivo, 24 h
[8] = AUC (0 to infinity) in Sprague-Dawley rat at 600 umol/kg, po measured up to 1440 mins by LC/MS/MS analysis; assay type: ADME, organism-based; parameters: dose 600 umol/kg, time infinity, route oral; conditions: in vivo, 24 h
[9] = Apparent clearance in Sprague-Dawley rat at 150 umol/kg, po measured up to 1440 mins by LC/MS/MS analysis; assay type: ADME, organism-based; conditions: in vivo, read-out: CL(app) (converted)
[10] = Apparent volume of distribution in Sprague-Dawley rat at 75 umol/kg, po measured up to 1440 mins by LC/MS/MS analysis; assay type: ADME, organism-based; conditions: in vivo, 24 h
[11] = Apparent volume of distribution in Sprague-Dawley rat at 150 umol/kg, po measured up to 1440 mins by LC/MS/MS analysis; assay type: ADME, organism-based; conditions: in vivo, 24 h
[12] = Apparent volume of distribution in Sprague-Dawley rat at 600 umol/kg, po measured up to 1440 mins by LC/MS/MS analysis; assay type: ADME, organism-based; conditions: in vivo, 24 h
[13] = Cmax in Sprague-Dawley rat at 600 umol/kg, po measured up to 1440 mins by LC/MS/MS analysis; assay type: ADME, organism-based; parameters: dose 600 umol/kg, route oral; conditions: in vivo
[14] = Oral bioavailability in Sprague-Dawley rat at 75 umol/k measured up to 1440 mins by LC/MS/MS analysis; assay type: ADME, organism-based; conditions: in vivo, 75 umol/kg
Summary of the method: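 Sprague-Dawley rats (200-250 g, half male, half female, n = 8 per route), fasted about 12 h. Dosed i.v. via tail vein at 75 μmol/kg or orally at 75-600 μmol/kg. Heparinised blood taken 0-1440 min; plasma protein-precipitated with acetonitrile and assayed by LC/MS/MS; bioavailability from oral vs i.v. exposure.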

[15] = Toxicity in Sprague-Dawley rat assessed as induction of mortality at 200 mg/kg, po dosed once daily for 2 months as 5 days per week schedule; assay type: organism-based; conditions: in vivo, 120 h
[16] = Toxicity in Sprague-Dawley rat assessed as induction of histopathological changes in pancreas at 25 to 116 mg/kg, po dosed daily for 4 weeks during chronic 4 week toxicity test; assay type: organism-based; conditions: in vivo, 672 h
[17] = Toxicity in Sprague-Dawley rat assessed as induction of histopathological changes in thymus. at 25 to 116 mg/kg, po dosed daily for 4 weeks during chronic 4 week toxicity test; assay type: organism-based; conditions: in vivo, 672 h
[18] = Binding affinity to Ni2+ ion assessed as pM value by spectrophotometric titration method
Mus musculus = test: Toxicity in mouse assessed as reduction in erythrocyte population at 200 mg/kg, po dosed once daily for 2 months as 5 days per week schedule; conditions: in vivo, 120 h

Question: What does the source list for `Cc1c(O)c(O)cc[n+]1[C@@H](CO)Cc1ccccc1.[Cl-]`?
Answer: pKa [1]: 9.9; Drug metabolism [2]: Metabolite_Detected; Drug metabolism [3]: Metabolite_Detected; IC50 (Cytochrome P450 1A2): > 200 µM; IC50 (Cytochrome P450 2C8): > 200 µM; IC50 (Cytochrome P450 2C9): > 200 µM; IC50 (Cytochrome P450 2D6): > 200 µM; IC50 (Cytochrome P450 3A5): > 200 µM; Kp at 10 min [4]: 3.3 to 8.8; log K [5]: 9.12; AUC [6]: 37700 ng·h/mL; AUC [7]: 89800 ng·h/mL; AUC [8]: 181000 ng·h/mL; CL/F [9]: 19 mL/min/kg; Vz [10]: 7.6 L/kg; Vz [11]: 5.29 L/kg; Vz [12]: 4.29 L/kg; Cmax [13]: 70 µg/mL; bioavailability [14]: 82.6%; Activity [15]: Non-Toxic; Activity [16]: Toxic; Activity [17]: Toxic; pM [18]: 6.17; Activity (Mus musculus): Non-Toxic
